Assay outcomes: PubChem, The Scripps Research Institute Molecular Screening Center
M5 antag – human M5 muscarinic receptor antagonists, primary screen, CHO cells, Fluo-8 calcium fluorescence; CHO-hM5 cells, ACh EC80; inhibition, % at 3 µM; 360,000 tested, 0.59% active; Muscarinic acetylcholine receptor M5 (Homo sapiens), P08912;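 active = inhibition above a per-plate cutoff, the mean of that plate's test compounds plus 3 SD, cut at about 27% in these data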;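 note: 0% = acetylcholine EC80 with DMSO and 100% = DMSO without agonist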
Target sequence (P08912 whole entry, looked up): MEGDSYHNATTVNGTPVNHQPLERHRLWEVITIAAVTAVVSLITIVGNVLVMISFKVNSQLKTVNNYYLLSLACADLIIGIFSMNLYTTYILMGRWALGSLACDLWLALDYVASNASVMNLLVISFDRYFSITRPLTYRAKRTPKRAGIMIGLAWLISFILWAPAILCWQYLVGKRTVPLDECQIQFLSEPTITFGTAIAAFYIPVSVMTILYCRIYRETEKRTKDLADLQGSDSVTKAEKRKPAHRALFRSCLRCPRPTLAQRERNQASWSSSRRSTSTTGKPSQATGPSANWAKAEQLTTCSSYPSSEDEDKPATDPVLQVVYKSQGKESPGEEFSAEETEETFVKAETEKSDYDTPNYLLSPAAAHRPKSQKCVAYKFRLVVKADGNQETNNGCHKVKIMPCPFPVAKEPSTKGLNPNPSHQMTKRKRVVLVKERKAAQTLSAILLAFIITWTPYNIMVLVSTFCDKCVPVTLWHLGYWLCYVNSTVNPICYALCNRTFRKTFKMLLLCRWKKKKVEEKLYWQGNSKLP
M4 antag – human M4 muscarinic receptor antagonists, primary screen, CHO cells, Fluo-8 calcium fluorescence | Muscarinic acetylcholine receptor M4 (Homo sapiens), P08173 | CHO-hM4 cells, ACh EC80 | inhibition, % at 3 µM | 360,000 tested, 0.73% active;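 active = inhibition above its plate's cutoff, the mean inhibition of sample wells plus 3 SD, cut at about 27% in these data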;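 note: 0% = acetylcholine EC80 with DMSO and 100% = DMSO without agonist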
CHRM4 PAM – human M4 muscarinic receptor positive allosteric modulators, primary screen, CHO-K1 cells, Fluo-8 calcium fluorescence | CHO-K1 hM4/Gqi5, ACh EC20; 0% = ACh EC20, 100% = maximal ACh | activation, % at 3 µM | 360,000 tested, 0.4% active;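 active = activation above its plate's cutoff, the mean activation of sample wells plus 3 SD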
CHRM5 PAM – human M5 muscarinic receptor positive allosteric modulators, primary screen, CHO-K1 cells, Fluo-8 calcium fluorescence; Muscarinic acetylcholine receptor M5 (Homo sapiens), P08912; CHO-K1 hM5, ACh EC20 PAM; 0% = ACh EC20, 100% = ACh EC100; activation, % at 3 µM; 360,000 tested, 0.3% active; AID 624038, 2012;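 active = activation above the run cutoff, the mean activation of all test compounds plus 3 SD, cut at about 18% in these data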
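System: CHO-K1 cell line with stable human muscarinic M5 receptor expression | Also added: EC20 acetylcholine as agonist stimulus | Compound: One concentration, 3 µM final (nominal) | Timing: Fluo-8 loading 80 min at 37 °C plus 30 min room temperature | Measured by: Fluo-8 calcium dye fluorescence, kinetic read | Read-out basis: % activation, ACh-normalized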
M4 ag – human M4 muscarinic receptor agonists, primary screen, CHO-K1 cells, Fluo-8 calcium fluorescence. Muscarinic acetylcholine receptor M4 (Homo sapiens), P08173. CHO-K1 hM4/Gqi5; vehicle 0%, full acetylcholine response 100%. activation, % at 3 µM. 360,000 tested, 0.14% active. AID 624127, 2012;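 active = activation above the run mean over all test wells plus 3 SD, cut at about 32% in these data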;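 note: peak over basal fluorescence ratio per well then scaled between controls; 0% = DMSO wells and 100% = acetylcholine at EC100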
CHRM5 agonist – human M5 muscarinic receptor agonists, primary screen, CHO-K1 cells, Fluo-8 calcium fluorescence | CHO-K1 hM5 cells; 0% DMSO wells, 100% maximal acetylcholine response | Muscarinic acetylcholine receptor M5 (Homo sapiens), P08912 | activation, % at 3 µM | 360,000 tested, 0.19% active | AID 624037, 2012;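 active = activation above the run's mean over test compounds plus 3 SD, cut at about 23% in these data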;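 note: signal is peak over basal fluorescence ratio across the kinetic read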
* marks the source's active call; other numbers are inactive results. In the library only some 1.9% were active in any assay of this set; here they are far more common.

SMILES	M5 antag	M4 antag	CHRM4 PAM	CHRM5 PAM	M4 ag	CHRM5 agonist
COc1ccc(OCCNC(=O)C2(C)CCN2Cc2ccc(SC)cc2)cc1 (stereo unspecified)	2	9	-8	-3	9	-2
COc1ccc(OC)c(-c2nnc3n2N=C(c2ccc(OC)c(OCC4CC4)c2)CS3)c1	-3	29*	-9	-14	5	-12
O=C(O)c1ccc(NS(=O)(=O)c2ccc(Cl)c(C(=O)Nc3ccccc3)c2)cc1	7	-10	2	0	1	2
Cc1ccc(S(=O)(=O)N(C)C)cc1NC(=O)C1CCCCN1S(=O)(=O)c1ccccc1 (stereo unspecified)	3	-3	24*	-5	1	-6
Cc1c(Cl)c(=O)oc2cc(OCC(=O)NCc3cccs3)ccc12	-28	-8	2	21*	3	1
CCc1nnc(NC(=O)c2cc(Cl)ccn2)s1	17	6	0	-6	1	-4
CCCCCn1c(CNC(=O)CC)nc2ccccc21	-2	3	1	-10	1	43*
Cc1c(CC(=O)N2C[C@H]3C[C@@H](C2)c2cccc(=O)n2C3)c(=O)oc2cc3occ(C(C)(C)C)c3cc12	0	-10	4	3	4	0
Cc1cc(N2CCC(C)CC2)nc(-c2ccccc2O)n1	-10	-17	-6	15	-2	-8
CCN(CC)S(=O)(=O)c1ccc(NC(=O)Nc2cccc(C(F)(F)F)c2)cc1	30*	9	-11	-15	17	9
Cn1c(Cc2ccccc2)nnc1SCC(=O)N1CCCCC1	-2	95*	11	2	-1	-1
CCOC(=O)C1(C)CCN1C(=O)c1oc2ccccc2c1C (stereo unspecified)	-5	-19	8	2	1	-1
CC(C)(C)C(=O)NCc1ccc(C(=O)CSc2nnc(-c3ccncc3)n2C2CC2)s1	-2	0	5	6	2	3
OCCC1CN(Cc2nc(-c3ccccc3)cs2)CCN1Cc1ccc(F)cc1 (stereo unspecified)	9	1	-1	-5	10	3
CCCCCCCCCn1ccc(=N)cc1	9	30*	-13	-13	0	-17
O=C(O)c1cccc(OCCN2CCCC2=O)c1	-3	-2	3	4	0	2
COCCNC(=O)c1cc(-c2ccccc2)sc1N	8	4	0	1	4	3
O=[N+]([O-])c1cc([N+](=O)[O-])c(Oc2ccc(F)cc2F)cc1NN1CCCCC1	-11	-16	27*	3	3	5
Cc1ccc(NC(=O)C2CCN(S(=O)(=O)c3ccc4c(c3)NC(=O)C(C)S4)CC2)cc1Cl (stereo unspecified)	28*	29*	-11	-12	12	-2
CC(C)(C)C(C(=O)NCc1ccccc1)N1CCN(C(=O)C2CCCO2)CC1 (stereo unspecified)	11	8	-2	-6	2	1
COc1ccc(CNC[C@H]2O[C@@H](n3ccc(=O)[nH]c3=O)[C@H](O)[C@@H]2O)cc1OC	-5	-10	7	5	1	0
O=C(O)c1ccccc1C(=O)Nc1ccccn1	-3	10	7	-2	0	0
NC(=O)NN=C1C2CCCC1C(c1ccccc1)NC2c1ccccc1 (stereo unspecified)	4	49*	-14	-18	-1	2
CN(c1ccc(F)cc1)S(=O)(=O)c1ccc(Cl)c(C(=O)NCC2(N3CCOCC3)CCCCC2)c1	6	6	-5	-6	3	-3
CCOC(=O)c1c(NC(=O)CSc2nnc(-c3ccccc3)o2)sc(C(C)=O)c1C	-2	0	15*	8	2	1
SMILES	M5 antag	M4 antag	CHRM4 PAM	CHRM5 PAM	M4 ag	CHRM5 agonist
CCOC(=O)C(NC(=O)c1ccc(OC)cc1)(OCC1(CC)COC1)C(F)(F)F (stereo unspecified)	-12	-7	18*	11	0	-2
O=C(Nc1nc(-c2ccccc2)cs1)c1ccc(N2CCOCC2)c([N+](=O)[O-])c1	30*	44*	-35	-18	22	11
O=C(COC(=O)c1ccccn1)NC12CC3CC(CC(C3)C1)C2	4	30*	11	7	1	1
COc1cccc(CN2CCNC(=O)C2CC(=O)NCCCN2CCCC2=O)c1 (stereo unspecified)	-11	-5	15*	7	0	-1
CCCn1c(SCC(=O)Nc2cccc(F)c2)nc(O)cc1=O	34*	27*	-11	-5	41*	5
CCC1(CC)NC(=O)N(CC(=O)N2CCc3ccccc32)C1=O	2	-20	19*	20*	0	-3
O=C(NNC(=O)c1cc2cc3ccccc3nc2s1)c1cccc(Cl)c1	5	3	30*	13	1	-2
COc1cc(NCCCC(C)N)c2ncccc2c1 (stereo unspecified)	5	-2	3	22*	2	0
O=C(CCC(=O)N1CCN(c2ccc(F)cc2)CC1)c1ccc(Cl)cc1	3	-8	-5	-5	7	1
COc1ccc(OCc2nn3c(-c4cccc(OC)c4)nnc3s2)cc1	-5	-13	21*	4	2	-2
Nc1c(C(=O)NCc2ccc3c(c2)OCO3)c2nc3ccccc3nc2n1CCCN1CCOCC1	13	4	-1	-2	9	0
CCc1nc2ccc(C(=O)NCCCn3ccnc3)cn2c1N(C)CCCc1ccccc1	10	27*	-10	-15	5	-3
Cc1noc(C)c1S(=O)(=O)Nc1cccc(CO)c1	-17	-10	10	6	0	-4
Cc1cc(NC(=O)CN(C)CC(=O)Nc2ccc(Cl)c(C(F)(F)F)c2)no1	8	-7	23*	-6	6	4
C/C(=N\NC(=O)c1cc2c(s1)CCC(C)C2)c1ccc[nH]1 (stereo unspecified)	2	1	2	6	41*	2
